# Measured values published in ChEMBL document CHEMBL2146359, “HCV NS5A replication complex inhibitors. Part 2: investigation of stilbene prolinamides” (Bioorg Med Chem Lett, 2012).
# pEC50: −log10 of the molar value.
# Key:
# [1] = Cytotoxicity against human HuH7 cells after 72 hrs by Alamar Blue assay; assay type: cell-based; conditions: Huh-7 cells
# [2] = tested on: Bovine viral diarrhea virus 1; assay: Antiviral activity against BVDV1; assay type: functional, organism-based; conditions: Bovine viral diarrhea virus isolates and strains
# Hepatitis C virus = assay: Antiviral activity against HCV genotype 1b infected in human Huh7 cells assessed as inhibition of viral replication by FRET assay; assay type: functional, organism-based, Hepacivirus hominis; conditions: Huh-7
# How it was run: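 Replicon potency values are the means of at least two experiments.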
compound,measurement,setting,value
O=C(Nc1ccc(/C=C/c2ccc(NC(=O)[C@@H]3CCCN3C(=O)Cc3ccccc3)cc2)cc1)[C@@H]1CCCN1C(=O)Cc1ccccc1,CC50 at 72 h,[1],> 10 µM
same,pEC50,[2],< 5.00
C[C@@H](C(=O)N1CCC[C@H]1C(=O)Nc1ccc(/C=C/c2ccc(NC(=O)[C@@H]3CCCN3C(=O)[C@H](C)c3ccccc3)cc2)cc1)c1ccccc1,pEC50,Hepatitis C virus,> 8.30
same,CC50 at 72 h,[1],> 10 µM
same,pEC50,[2],< 5.00
O=C(Nc1ccc(/C=C/c2ccc(NC(=O)[C@@H]3C4CC4CN3C(=O)OCc3ccccc3)cc2)cc1)[C@@H]1C2CC2CN1C(=O)OCc1ccccc1 (stereo partly specified),pEC50,Hepatitis C virus,7.05
same,CC50 at 72 h,[1],> 10 µM
same,pEC50,[2],< 5.00
O=C(Nc1ccc(/C=C/c2ccc(NC(=O)[C@@H]3CCCN3C(=O)Cc3ccccc3)cc2)cc1)[C@@H]1CCCN1,pEC50,Hepatitis C virus,5.86
same,CC50 at 72 h,[1],> 10 µM
same,pEC50,[2],< 5.00
CC(=O)Nc1ccc(/C=C/c2ccc(NC(=O)[C@@H]3CCCN3C(=O)Cc3ccccc3)cc2)cc1,pEC50,Hepatitis C virus,5.79
same,CC50 at 72 h,[1],> 10 µM
same,pEC50,[2],< 5.00
Nc1ccc(/C=C/c2ccc(NC(=O)[C@@H]3CCCN3C(=O)Cc3ccccc3)cc2)cc1,pEC50,Hepatitis C virus,< 5.00
same,CC50 at 72 h,[1],> 10 µM
same,pEC50,[2],< 5.00
C[C@H](NC(=O)Cc1ccccc1)C(=O)Nc1ccc(/C=C/c2ccc(NC(=O)[C@@H]3CCCN3C(=O)Cc3ccccc3)cc2)cc1,pEC50,Hepatitis C virus,8.59
same,CC50 at 72 h,[1],> 10 µM
same,pEC50,[2],< 5.00
CC(=O)N[C@@H](C)C(=O)Nc1ccc(/C=C/c2ccc(NC(=O)[C@@H]3CCCN3C(=O)Cc3ccccc3)cc2)cc1,pEC50,Hepatitis C virus,6.82
same,CC50 at 72 h,[1],> 10 µM
same,pEC50,[2],< 5.00
O=C(Cc1ccccc1)NCC(=O)Nc1ccc(/C=C/c2ccc(NC(=O)[C@@H]3CCCN3C(=O)Cc3ccccc3)cc2)cc1,pEC50,Hepatitis C virus,6.11
same,CC50 at 72 h,[1],> 10 µM
same,pEC50,[2],< 5.00
C[C@H](NC(=O)OCc1ccccc1)C(=O)Nc1ccc(/C=C/c2ccc(NC(=O)[C@H](C)NC(=O)OCc3ccccc3)cc2)cc1,pEC50,Hepatitis C virus,5.49
same,CC50 at 72 h,[1],> 10 µM
same,pEC50,[2],< 5.00
C[C@@H](C(=O)Nc1ccc(/C=C/c2ccc(NC(=O)[C@H](C)N(C)C(=O)OCc3ccccc3)cc2)cc1)N(C)C(=O)OCc1ccccc1,pEC50,Hepatitis C virus,7.14
same,CC50 at 72 h,[1],> 10 µM
same,pEC50,[2],< 5.00
O=C(Nc1ccc(/C=C/c2ccc(NC(=O)[C@@H]3CCN3C(=O)OCc3ccccc3)cc2)cc1)[C@@H]1CCN1C(=O)OCc1ccccc1,pEC50,Hepatitis C virus,7.24
same,CC50 at 72 h,[1],> 10 µM
same,pEC50,[2],< 5.00
O=C(Nc1ccc(/C=C/c2ccc(NC(=O)[C@@H]3CCCCN3C(=O)OCc3ccccc3)cc2)cc1)[C@@H]1CCCCN1C(=O)OCc1ccccc1,pEC50,Hepatitis C virus,7.20
same,CC50 at 72 h,[1],> 10 µM
same,pEC50,[2],< 5.00
O=C(Nc1ccc(/C=C/c2ccc(NC(=O)[C@@H]3Cc4ccccc4N3C(=O)OCc3ccccc3)cc2)cc1)[C@@H]1Cc2ccccc2N1C(=O)OCc1ccccc1,pEC50,Hepatitis C virus,7.17
same,CC50 at 72 h,[1],> 10 µM
same,pEC50,[2],< 5.00
O=C(Nc1ccc(/C=C/c2ccc(NC(=O)[C@@H]3[C@H]4CCC[C@H]4CN3C(=O)OCc3ccccc3)cc2)cc1)[C@@H]1[C@H]2CCC[C@H]2CN1C(=O)OCc1ccccc1,pEC50,Hepatitis C virus,6.92
same,CC50 at 72 h,[1],> 10 µM
same,pEC50,[2],< 5.00
O=C(Nc1ccc(/C=C/c2ccc(NC(=O)[C@@H]3COCN3C(=O)OCc3ccccc3)cc2)cc1)[C@@H]1COCN1C(=O)OCc1ccccc1,pEC50,Hepatitis C virus,8.21
same,CC50 at 72 h,[1],> 10 µM
same,pEC50,[2],< 5.00
O=C(Nc1ccc(/C=C/c2ccc(NC(=O)[C@@H]3C[C@H](O)CN3C(=O)OCc3ccccc3)cc2)cc1)[C@@H]1C[C@H](O)CN1C(=O)OCc1ccccc1,pEC50,Hepatitis C virus,7.94
same,CC50 at 72 h,[1],> 10 µM
same,pEC50,[2],< 5.00
CO[C@@H]1C[C@@H](C(=O)Nc2ccc(/C=C/c3ccc(NC(=O)[C@@H]4C[C@@H](OC)CN4C(=O)OCc4ccccc4)cc3)cc2)N(C(=O)OCc2ccccc2)C1,pEC50,Hepatitis C virus,> 8.30
same,CC50 at 72 h,[1],> 10 µM
same,pEC50,[2],< 5.00
CCO[C@@H]1C[C@@H](C(=O)Nc2ccc(/C=C/c3ccc(NC(=O)[C@@H]4C[C@@H](OCC)CN4C(=O)OCc4ccccc4)cc3)cc2)N(C(=O)OCc2ccccc2)C1,pEC50,Hepatitis C virus,7.42
same,CC50 at 72 h,[1],> 10 µM
same,pEC50,[2],< 5.00
CO[C@H]1C[C@@H](C(=O)Nc2ccc(/C=C/c3ccc(NC(=O)[C@@H]4C[C@H](OC)CN4C(=O)OCc4ccccc4)cc3)cc2)N(C(=O)OCc2ccccc2)C1,pEC50,Hepatitis C virus,> 8.30
same,CC50 at 72 h,[1],> 10 µM
same,pEC50,[2],< 5.00
CCO[C@H]1C[C@@H](C(=O)Nc2ccc(/C=C/c3ccc(NC(=O)[C@@H]4C[C@H](OCC)CN4C(=O)OCc4ccccc4)cc3)cc2)N(C(=O)OCc2ccccc2)C1,pEC50,Hepatitis C virus,7.82
same,CC50 at 72 h,[1],> 10 µM
same,pEC50,[2],< 5.00
CC(C)(C)O[C@H]1C[C@@H](C(=O)Nc2ccc(/C=C/c3ccc(NC(=O)[C@@H]4C[C@H](OC(C)(C)C)CN4C(=O)OCc4ccccc4)cc3)cc2)N(C(=O)OCc2ccccc2)C1,pEC50,Hepatitis C virus,6.46
same,CC50 at 72 h,[1],> 10 µM
same,pEC50,[2],< 5.00
CC(C)(C)NC(=O)O[C@@H]1C[C@@H](C(=O)Nc2ccc(/C=C/c3ccc(NC(=O)[C@@H]4C[C@@H](OC(=O)NC(C)(C)C)CN4C(=O)OCc4ccccc4)cc3)cc2)N(C(=O)OCc2ccccc2)C1,pEC50,Hepatitis C virus,< 5.00
same,CC50 at 72 h,[1],> 10 µM
same,pEC50,[2],< 5.00
N[C@H]1C[C@@H](C(=O)Nc2ccc(/C=C/c3ccc(NC(=O)[C@@H]4C[C@H](N)CN4C(=O)OCc4ccccc4)cc3)cc2)N(C(=O)OCc2ccccc2)C1,pEC50,Hepatitis C virus,5.89
same,CC50 at 72 h,[1],> 10 µM
same,pEC50,[2],< 5.00
CN(C)[C@H]1C[C@@H](C(=O)Nc2ccc(/C=C/c3ccc(NC(=O)[C@@H]4C[C@H](N(C)C)CN4C(=O)OCc4ccccc4)cc3)cc2)N(C(=O)OCc2ccccc2)C1,pEC50,Hepatitis C virus,8.00
same,CC50 at 72 h,[1],> 10 µM
same,pEC50,[2],< 5.00
C[C@H](C(=O)N1CCC[C@H]1C(=O)Nc1ccc(/C=C/c2ccc(NC(=O)[C@@H]3CCCN3C(=O)[C@@H](C)c3ccccc3)cc2)cc1)c1ccccc1,pEC50,Hepatitis C virus,8.30
same,CC50 at 72 h,[1],> 10 µM
same,pEC50,[2],< 5.00
O=C(Nc1ccc(/C=C/c2ccc(NC(=O)[C@@H]3CCCN3C(=O)c3ccccc3)cc2)cc1)[C@@H]1CCCN1C(=O)c1ccccc1,pEC50,Hepatitis C virus,6.99
same,CC50 at 72 h,[1],> 10 µM
same,pEC50,[2],< 5.00
CC(=O)N1CCC[C@H]1C(=O)Nc1ccc(/C=C/c2ccc(NC(=O)[C@@H]3CCCN3C(C)=O)cc2)cc1,pEC50,Hepatitis C virus,5.62
same,CC50 at 72 h,[1],> 10 µM
same,pEC50,[2],< 5.00
O=C(Nc1ccc(/C=C/c2ccc(NC(=O)[C@@H]3CCCN3C(=O)Cc3ccccn3)cc2)cc1)[C@@H]1CCCN1C(=O)Cc1ccccn1,pEC50,Hepatitis C virus,8.65
same,CC50 at 72 h,[1],> 10 µM
same,pEC50,[2],< 5.00
O=C(Nc1ccc(/C=C/c2ccc(NC(=O)[C@@H]3CCCN3C(=O)Cc3ccncc3)cc2)cc1)[C@@H]1CCCN1C(=O)Cc1ccncc1,pEC50,Hepatitis C virus,6.76
same,CC50 at 72 h,[1],> 10 µM
same,pEC50,[2],< 5.00
O=C(Nc1ccc(/C=C/c2ccc(NC(=O)[C@@H]3CCCN3C(=O)Cc3cccs3)cc2)cc1)[C@@H]1CCCN1C(=O)Cc1cccs1,pEC50,Hepatitis C virus,8.89
same,CC50 at 72 h,[1],> 10 µM
same,pEC50,[2],< 5.00
Cn1cccc1CC(=O)N1CCC[C@H]1C(=O)Nc1ccc(/C=C/c2ccc(NC(=O)[C@@H]3CCCN3C(=O)Cc3cccn3C)cc2)cc1,pEC50,Hepatitis C virus,7.99
same,CC50 at 72 h,[1],> 10 µM
same,pEC50,[2],< 5.00
Cc1cc(CC(=O)N2CCC[C@H]2C(=O)Nc2ccc(/C=C/c3ccc(NC(=O)[C@@H]4CCCN4C(=O)Cc4cc(C)no4)cc3)cc2)on1,pEC50,Hepatitis C virus,7.12
same,CC50 at 72 h,[1],> 10 µM
same,pEC50,[2],< 5.00
Cn1cnc(CC(=O)N2CCC[C@H]2C(=O)Nc2ccc(/C=C/c3ccc(NC(=O)[C@@H]4CCCN4C(=O)Cc4cn(C)cn4)cc3)cc2)c1,pEC50,Hepatitis C virus,7.06
same,CC50 at 72 h,[1],> 10 µM
same,pEC50,[2],< 5.00
O=C(Nc1ccc(/C=C/c2ccc(NC(=O)[C@@H]3CCCN3C(=O)Cc3c[nH]cn3)cc2)cc1)[C@@H]1CCCN1C(=O)Cc1c[nH]cn1,pEC50,Hepatitis C virus,6.00
same,CC50 at 72 h,[1],> 10 µM
same,pEC50,[2],< 5.00
Cc1nc2sccn2c1C(=O)N1CCC[C@H]1C(=O)Nc1ccc(/C=C/c2ccc(NC(=O)[C@@H]3CCCN3C(=O)c3c(C)nc4sccn34)cc2)cc1,pEC50,Hepatitis C virus,7.24
same,CC50 at 72 h,[1],> 10 µM
same,pEC50,[2],< 5.00
O=C(Nc1ccc(/C=C/c2ccc(NC(=O)[C@@H]3CCCN3C(=O)c3c[nH]c4ccccc34)cc2)cc1)[C@@H]1CCCN1C(=O)c1c[nH]c2ccccc12,pEC50,Hepatitis C virus,6.95
same,CC50 at 72 h,[1],> 10 µM
same,pEC50,[2],< 5.00
Cn1cc(C(=O)N2CCC[C@H]2C(=O)Nc2ccc(/C=C/c3ccc(NC(=O)[C@@H]4CCCN4C(=O)c4cn(C)c5ccccc45)cc3)cc2)c2ccccc21,pEC50,Hepatitis C virus,6.85
same,CC50 at 72 h,[1],> 10 µM
same,pEC50,[2],< 5.00
O=C(Nc1ccc(/C=C/c2ccc(NC(=O)[C@@H]3CCCN3C(=O)C3Cc4ccccc4O3)cc2)cc1)[C@@H]1CCCN1C(=O)C1Cc2ccccc2O1 (stereo partly specified),pEC50,Hepatitis C virus,7.96
same,CC50 at 72 h,[1],> 10 µM
same,pEC50,[2],< 5.00
